Experimental data published in ChEMBL document CHEMBL5154720, “In silico screening-based discovery of novel covalent inhibitors of the SARS-CoV-2 3CL protease” (Eur J Med Chem, 2022).

How the values were obtained:
[1] = biological target: Replicase polyprotein 1ab (Severe acute respiratory syndrome coronavirus 2) (UniProt P0DTD1); test: Inhibition of SARS-CoV-2 3CL protease using MCA-AVLQSGFR-Lys(Dnp)-Lys-NH2 fluorogenic peptide as substrate incubated for 30 mins at 50 uM and measured by FRET assay relative to control
Procedure, shortened: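 Recombinant SUMO-tag-cleaved 3CLpro (E. coli BL21(DE3), Ni-NTA, Q-Sepharose, size exclusion), 50 nM final, preincubated 30 min with compound in 50 mM Tris pH 7.3, 1 mM EDTA; reaction started with 20 μM final FRET substrate. Fluorescence 320/405 nm read every 30 s for 5 min; initial velocity relative to DMSO control. Mean ± SD of three independent experiments.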

[2] = biological target: Replicase polyprotein 1ab (Severe acute respiratory syndrome coronavirus 2, UniProt P0DTD1); test: Inhibition of SARS-CoV-2 3CL protease using MCA-AVLQSGFR-Lys(Dnp)-Lys-NH2 fluorogenic peptide as substrate incubated for 30 mins and measured by FRET assay

| Compound | inhibition [1] [%] | IC50 [2] [µM] |
| --- | --- | --- |
| NC(=O)CN1C(=O)C(O)(CC(=O)/C=C\c2ccc3c(c2)OCO3)c2ccccc21 (stereo unspecified) | 55.2 | 36.1 |
| CN(C(=O)CN1CC(C=O)c2ccccc21)c1ccccc1 (stereo unspecified) | 32.6 | – |
| O=C(/C=C/c1cn(CC(O)CN2CCOCC2)c2ccccc12)c1cccs1 (stereo unspecified) | 22.3 | – |
| Cc1cccc(C)c1NC(=O)CSc1nc2c(cc1C#N)C(=O)CCC2 | 15.2 | – |
| O=C(CC1C(=O)NCCN1C(=O)CCl)Nc1cccc(Cl)c1 (stereo unspecified) | 87.6 | 8.5 |
| CC1=C(C#N)C(=O)N(CCCO)C(=O)/C1=N\Nc1ccc(Br)cc1C(=O)O | 65.5 | 19.1 |
| NS(=O)(=O)c1ccc(NC(=O)C(=O)c2ccc[nH]2)cc1 | 31.4 | – |
| Cn1c(CN2CCC(C(N)=O)CC2)c(C#N)c2ccccc21 | 24.1 | – |
